Screening data (PubChem)
Kir21 block – Kir2.1 (mouse) channel inhibition | P35561 | HEK293-Kir2.1, FluxOR thallium flux fluorescence; hits give low values | B-score at 10 µM | 310,000 tested, 0.85% active;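 active = fluorescence ratio B-score at or below minus 3 SD of library scores, with starting-brightness B-score within 2 SD, cut at about -4.2 in these data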;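 also: channel flux triggered by added potassium and thallium sulfate stimulus; B-score of peak minus minimum fluorescence over baseline after thallium stimulus; more negative B-score means stronger Kir2.1 block with less thallium influx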
KCNK3 inh – human KCNK3 channel inhibition, primary screen. B-score at 10 µM. 340,000 tested, 0.84% active. AID 602410. CHO-KCNK3 thallium flux, FluxOR fluorescence; hits give low values;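 active = B-score under library mean minus 4 SD, starting fluorescence ratio at most library mean plus 5 SD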;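 also: more negative B-score means stronger inhibition of thallium flux through KCNK3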
hERG protect – compounds protecting human hERG from proarrhythmic drug block; CHO-hERG, FluxOR thallium flux, dofetilide IC70 present; activation (rescue from dofetilide block), less the hit threshold, % at 10 µM; 310,000 tested, 0.51% active;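 active = activation above the mean of controls blocked by dofetilide plus 5 SD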;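 also: thallium influx through hERG after potassium depolarization seen as dye fluorescence rise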
KCNQ1 inh – human KCNQ1 channel inhibition | P51787 | CHO-K1 KCNQ1, FluxOR thallium flux fluorescence; hits give high values | B-score at 10 µM | 310,000 tested, 1.3% active;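 active = compounds whose thallium flux B-score, printed positive for inhibition, exceeds three library SD while starting fluorescence stays within three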;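 also: channel opened by potassium depolarization with thallium stimulus after 20 min compound exposure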
KCNK9 inh – human KCNK9 channel inhibition; B-score at 10 µM; 310,000 tested, 1.2% active; HEK293 KCNK9, FluxOR thallium flux fluorescence; hits give low values; Q9NPC2; AID 488922;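 active = ratio B-score over 3 SD below the library mean, with starting fluorescence within 5 SD of its mean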;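 also: negative B-score means less thallium flux so channel inhibition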
Target sequence (Q9NPC2 whole entry, looked up): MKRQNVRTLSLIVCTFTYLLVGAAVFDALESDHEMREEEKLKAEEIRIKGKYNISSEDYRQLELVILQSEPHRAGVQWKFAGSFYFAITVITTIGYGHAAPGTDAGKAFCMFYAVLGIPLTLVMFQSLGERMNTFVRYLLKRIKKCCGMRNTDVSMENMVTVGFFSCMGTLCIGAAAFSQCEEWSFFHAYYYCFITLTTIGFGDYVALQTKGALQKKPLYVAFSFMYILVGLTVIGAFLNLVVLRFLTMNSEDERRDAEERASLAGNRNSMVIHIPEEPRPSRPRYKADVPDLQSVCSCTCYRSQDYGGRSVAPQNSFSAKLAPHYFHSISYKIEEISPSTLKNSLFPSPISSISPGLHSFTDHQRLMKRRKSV
KCNQ1 pot – human KCNQ1 channel potentiation or activation; P51787; CHO-K1 KCNQ1, thallium flux FluxOR fluorescence; hits give high values; B-score at 10 µM; 310,000 tested, 0.35% active;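 active = fluorescence ratio B-score, a plate-corrected score, at least three library SD, with initial intensity B-score within 5 SD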
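assay system = CHO-K1 cells stably expressing KCNQ1 | medium = assay buffer, equal DMSO in all wells | timing = 37 °C overnight plating, 90-min dark dye load, 20-min compound pretreatment | measured by = kinetic FluxOR thallium fluorescence, 10-s 1-Hz baseline, 110-s post-stimulus read | measure = fluorescence change relative to baseline, converted to B score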
* marks the source's active call; other numbers are inactive results; i = inactive; . = no result given. Compounds with a hit are over-represented: about 3.7% of the library has one in this group of screens.

SMILES	Kir21 block	KCNK3 inh	hERG protect	KCNQ1 inh	KCNK9 inh	KCNQ1 pot
COc1ccc(CNc2ccc(Cl)cc2)cc1Cn1ccnc1	-4.3*	i	-14	i	i	i
CCOC(=O)C1CCN(S(=O)(=O)c2c(Cl)ccc3nonc23)CC1	-1.1	i	-19	i	i	9*
CCN(CC)C(=O)CSc1nc(-c2ccccc2)cc(=O)[nH]1	1	i	-8	i	i	i
CN(C)c1ncc(C2=C(Cl)C(=O)C(N3CCCC3)=C(Cl)C2=O)s1	-1.3	i	-46	7*	i	i
CCSc1nc2sc3c(c2c(=O)[nH]1)CC(C)(CC)OC3 (stereo unspecified)	-0.28	i	-6	i	i	i
Cc1cc(-c2ccc(C)c(S(=O)(=O)N3CCN(c4ccccn4)CC3)c2)on1	0.36	i	-7	i	i	i
CSc1ccc(-c2sc(Nc3ccccc3)n[n+]2-c2ccc(F)cc2)cc1	-0.92	i	-27	i	i	i
COc1cccc(N(CC(=O)NC2CCCCC2)C(=O)CCC(=O)Nc2nccs2)c1	0.16	i	-12	i	i	i
Cc1c(CCCl)c(Cl)n2c(nc3ccccc32)c1C#N	.	i	.	.	.	.
COc1cc(OC)cc(-c2nc3ccccc3c(=O)n2OC(=O)c2ccc(C)c(C)c2)c1	0	i	-3	7*	i	i
CC(C)(C)c1ccc(OCCCC(=O)NNC(=O)c2ccccc2O)cc1	-0.01	i	-28	8*	i	i
COc1ccc(C)cc1NC(=O)C(OC(=O)CNC(=O)c1cc(C)cc(C)c1)c1ccccc1 (stereo unspecified)	-0.1	i	-5	i	-8*	i
CCCCn1c(CCC)nc([N+](=O)[O-])c1Sc1ccc(Cl)cn1	-4.8*	i	-12	i	i	i
COc1ccc(C(CCNCc2ccc(N(C)C)cc2)c2ccccc2OC)cc1 (stereo unspecified)	-3.4	i	-19	i	i	i
CC(NC1=CC(=O)c2cccnc2C1=O)C(O)c1ccccc1 (stereo unspecified)	.	i	.	.	.	.
COc1cccc(N2C(=O)CC(N3CCC(c4nc5ccccc5[nH]4)CC3)C2=O)c1 (stereo unspecified)	0.04	i	-23	i	i	i
O=S(=O)(NC1CCCCC1Oc1ccccc1)c1ccccc1 (stereo unspecified)	-5.4*	i	-13	i	i	i
COc1ccc(NC2CCCN(C(=O)c3ccc(C(C)=O)cc3)C2)cc1 (stereo unspecified)	1.5	i	-11	i	i	i
Nc1ccc(C(=O)N2N=C(c3ccccc3)CC2(O)C(F)(F)F)cc1 (stereo unspecified)	-1.7	i	-8	i	i	i
CCCCCCNCC(=O)N1CCC(Cc2ccccc2)CC1	-2.8	i	-8	i	i	i
CC(OC(=O)c1ccc(F)cc1)C(=O)Nc1nc(-c2cccc([N+](=O)[O-])c2)cs1 (stereo unspecified)	-1.2	i	-5	i	-7.4*	i
O=C(COC(=O)C1CCN(S(=O)(=O)c2cccs2)CC1)c1cc2ccccc2o1	-0.58	i	-9	i	-7.8*	i
COc1ccccc1C/C(N)=N/OC(=O)COc1cc(C)cc(C)c1C	-0.7	i	-4	i	i	i
CCn1c(C)[n+](Cc2ccccc2)c2ccc(Cl)cc21	0	i	-12	i	i	i
CN(c1ccccc1)S(=O)(=O)c1cccc(C(=O)OCC(=O)NCc2ccccc2)c1	.	i	.	.	.	.
CC(C)OC(=O)/C(=C/c1ccc2c(c1)c1ccccc1n2C)NC(=O)c1ccccc1	0.35	i	-4	i	-7.6*	i
Cc1cc(NC(=O)CSc2ncnc3c2cnn3-c2ccccc2)no1	0.63	i	14*	i	i	i
CSc1ccc(C(=O)C2CCCN(Cc3ccc(N4CCNC4=O)cc3)C2)cc1 (stereo unspecified)	-1.8	i	-6	i	i	i
CC(=O)Nc1nc(-c2cccs2)cs1	-0.01	i	-7	i	i	i
CCCCn1nc(C(=O)Nc2ccc3c(c2)OCO3)c2ccccc2c1=O	.	-10*	.	.	.	.
